# Assays:
# [1] = target: T1, Prostaglandin G/H synthase 1 (Ovis aries, UniProt P05979); test: Inhibition of ovine COX1 assessed as reduction in oxidized TMPD using arachidonic acid as substrate preincubated for 5 mins followed by substrate addition and measured after 2 mins by colorimetric assay
# T1 sequence (P05979 whole entry): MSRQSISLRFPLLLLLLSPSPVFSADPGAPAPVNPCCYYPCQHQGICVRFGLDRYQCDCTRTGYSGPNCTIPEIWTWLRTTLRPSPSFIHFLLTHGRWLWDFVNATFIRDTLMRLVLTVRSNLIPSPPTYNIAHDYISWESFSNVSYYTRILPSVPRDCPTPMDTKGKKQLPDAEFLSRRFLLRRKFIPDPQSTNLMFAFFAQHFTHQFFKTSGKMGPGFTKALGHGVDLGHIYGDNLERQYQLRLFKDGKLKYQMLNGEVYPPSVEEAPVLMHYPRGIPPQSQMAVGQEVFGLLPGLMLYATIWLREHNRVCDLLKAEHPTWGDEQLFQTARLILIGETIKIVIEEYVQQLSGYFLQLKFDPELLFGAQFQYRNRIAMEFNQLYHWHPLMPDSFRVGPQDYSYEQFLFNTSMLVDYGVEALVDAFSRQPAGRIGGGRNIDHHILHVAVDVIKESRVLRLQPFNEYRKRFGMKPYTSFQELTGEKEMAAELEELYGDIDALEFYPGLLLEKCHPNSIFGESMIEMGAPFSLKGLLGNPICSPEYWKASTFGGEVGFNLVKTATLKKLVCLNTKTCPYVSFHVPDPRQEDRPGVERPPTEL
# [2] = Ulcerogenicity in albino rat assessed as ulcer index at 18 mg/kg, po administrated once daily for 3 successive days and measured after 6 hrs from last dose (reference value: 0); format: toxicity, organism-based; conditions: in vivo
# Rattus norvegicus [3] = test: Antiinflammatory activity in albino rat assessed as inhibition of carrageenan-induced paw edema at 18 mg/kg, ip pretreated for 1 hr followed by carrageenan challenge and measured after 3 hrs by caliper method relative to control; format: functional
# Outline: (§1)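 Carrageenin paw edema in male albino rats (150–200 g, n = 6 per group), 18 mg/kg i.p. 1 h before 0.1 mL 10% carrageenin into the right hind paw. Caliper thickness at 1–4 h. Percent edema inhibition derived from thickness change relative to the untreated control group.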
# Rattus norvegicus [4] = test: Antiinflammatory activity against carrageenan-induced paw oedema in albino rat assessed as hind paw thickness at 18 mg/kg, ip pretreated for 1 hr followed by carrageenan challenge and measured after 3 hrs by caliper method (reference value: 0.94 +/- 0.02 millimeter); format: functional
# Outline: (§2)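 Male albino rats, 150–200 g, six per group, housed at 27 °C on a 12/12 light-dark cycle. Given 18 mg/kg i.p.; control group left untreated. Right hind paw injected 1 h later with 0.1 mL 10% carrageenin. Paw thickness measured by skin caliper at 1, 2, 3 and 4 h after injection. Reported as mean ± S.D., n = 6; significance p < 0.05.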
# Rattus norvegicus [5] = test: Antiinflammatory activity against carrageenan-induced paw oedema in albino rat assessed as hind paw thickness at 18 mg/kg, ip pretreated for 1 hr followed by carrageenan challenge and measured after 4 hrs by caliper method (reference value: 1.24 +/- 0.02 millimeter); format: functional; outline: as §2
# Rattus norvegicus [6] = test: Antiinflammatory activity in albino rat assessed as inhibition of carrageenan-induced paw edema at 18 mg/kg, ip pretreated for 1 hr followed by carrageenan challenge and measured after 1 hr by caliper method relative to control; format: functional; outline: as §1
# [7] = Ulcerogenicity in albino rat assessed as average severity score at 18 mg/kg, po administrated once daily for 3 successive days and measured after 6 hrs from last dose (reference value: 0); format: toxicity, organism-based; conditions: in vivo
# Rattus norvegicus [8] = test: Antiinflammatory activity against carrageenan-induced paw oedema in albino rat assessed as hind paw thickness at 18 mg/kg, ip pretreated for 1 hr followed by carrageenan challenge and measured after 1 hr by caliper method (reference value: 0.73 +/- 0.03 millimeter); format: functional; outline: as §2
# Rattus norvegicus [9] = test: Antiinflammatory activity against carrageenan-induced paw oedema in albino rat assessed as hind paw thickness at 18 mg/kg, ip pretreated for 1 hr followed by carrageenan challenge and measured after 2 hrs by caliper method (reference value: 0.84 +/- 0.02 millimeter); format: functional; outline: as §2
# Rattus norvegicus [10] = test: Antiinflammatory activity in albino rat assessed as inhibition of carrageenan-induced paw edema at 18 mg/kg, ip pretreated for 1 hr followed by carrageenan challenge and measured after 2 hrs by caliper method relative to control; format: functional; outline: as §1
# Rattus norvegicus [11] = test: Antiinflammatory activity in albino rat assessed as inhibition of carrageenan-induced paw edema at 18 mg/kg, ip pretreated for 1 hr followed by carrageenan challenge and measured after 4 hrs by caliper method relative to control; format: functional; outline: as §1
# Rattus norvegicus [12] = test: Antiinflammatory activity against carrageenan-induced paw oedema in albino rat assessed as hind paw thickness at 18 mg/kg, ip pretreated for 1 hr followed by carrageenan challenge and measured immediately by caliper method (reference value: 0.24 +/- 0.24 millimeter); format: functional
# [13] = Ulcerogenicity in albino rat assessed as incidence of gastric ulceration at 18 mg/kg, po administrated once daily for 3 successive days and measured after 6 hrs from last dose relative to control; format: toxicity, organism-based; conditions: in vivo
IC50 [1],Compound,UI [2],inhibition in vivo at 18 mg/kg (Rattus norvegicus [3]),Activity (Rattus norvegicus [4]),Activity (Rattus norvegicus [5]),inhibition in vivo at 18 mg/kg (Rattus norvegicus [6]),Activity [7],Activity (Rattus norvegicus [8]),Activity (Rattus norvegicus [9]),inhibition in vivo at 18 mg/kg (Rattus norvegicus [10]),inhibition in vivo at 18 mg/kg (Rattus norvegicus [11]),Activity (Rattus norvegicus [12]),Activity [13]
3.68 µM,O=S(=O)(NCc1ccccc1)c1ccccc1-c1nnc(SCc2ccccc2)o1,–,–,–,–,–,–,–,–,–,–,–,–
2.98 µM,Nn1c(S)nnc1-c1ccccc1S(=O)(=O)NCc1ccccc1,360,45.4%,0.56 mm,0.63 mm,39.7%,3.6,0.44 mm,0.48 mm,42.9%,49.2%,0.24 mm,100%
5.71 µM,O=S(=O)(NCc1ccccc1)c1ccccc1-c1nnc(S)n1/N=C/c1ccc(Cl)cc1,–,–,–,–,–,–,–,–,–,–,–,–
3.25 µM,COc1ccc(/C=N/n2c(S)nnc2-c2ccccc2S(=O)(=O)NCc2ccccc2)cc1,–,–,–,–,–,–,–,–,–,–,–,–
12.2 µM,CC(C)NS(=O)(=O)c1ccccc1C(=O)N1N=C(c2ccccc2)CC1=O,4,44.7%,0.52 mm,0.54 mm,42.5%,0.2,0.42 mm,0.5 mm,43.5%,56.5%,0.24 mm,20%
–,COc1ccc2c(c1)c(CC(=O)O)c(C)n2C(=O)c1ccc(Cl)cc1 [INDOMETHACIN],480,–,–,–,–,4.8,–,–,–,–,–,100%
7.65 µM,O=C(N/N=C/c1ccc(Cl)cc1)C(C(=O)N/N=C/c1ccc(Cl)cc1)N1C(=O)c2ccccc2S1(=O)=O,–,–,–,–,–,–,–,–,–,–,–,–
6.45 µM,O=S(=O)(NCc1ccccc1)c1ccccc1-c1nnc(S)n1/N=C/c1ccccc1,–,–,–,–,–,–,–,–,–,–,–,–
1.98 µM,O=C(N/N=C/c1ccccc1)C(C(=O)N/N=C/c1ccccc1)N1C(=O)c2ccccc2S1(=O)=O,–,–,–,–,–,–,–,–,–,–,–,–
4.52 µM,O=S(=O)(NCc1ccccc1)c1ccccc1-c1nnc(S)o1,–,–,–,–,–,–,–,–,–,–,–,–
11.8 µM,Cc1cc(-c2ccccc2)n(C(=O)C(C(=O)n2nc(C)cc2-c2ccccc2)N2C(=O)c3ccccc3S2(=O)=O)n1,4,56.4%,0.41 mm,0.48 mm,50.7%,0.2,0.36 mm,0.41 mm,51.2%,61.3%,0.24 mm,20%
–,Cc1ccc(-c2cc(C(F)(F)F)nn2-c2ccc(S(N)(=O)=O)cc2)cc1 [CELECOXIB],3,53.2%,0.44 mm,0.46 mm,43.8%,0,0.41 mm,0.44 mm,47.6%,62.9%,0.24 mm,0%
9.24 µM,Cc1cc(-c2ccccc2)n(C(=O)c2ccccc2S(=O)(=O)NC(C)C)n1,4,59.6%,0.38 mm,0.43 mm,56.2%,0.2,0.32 mm,0.36 mm,57.1%,65.3%,0.24 mm,20%
8.21 µM,CCSc1nnc(-c2ccccc2S(=O)(=O)NCc2ccccc2)o1,–,–,–,–,–,–,–,–,–,–,–,–
4.21 µM,O=S(=O)(NCc1ccccc1)c1ccccc1-c1nnc(S)n1/N=C/c1ccc(Br)cc1,–,–,–,–,–,–,–,–,–,–,–,–
2.78 µM,O=C(N/N=C/c1ccc(F)cc1)C(C(=O)N/N=C/c1ccc(F)cc1)N1C(=O)c2ccccc2S1(=O)=O,120,54.2%,0.43 mm,0.55 mm,50.7%,1.2,0.36 mm,0.4 mm,52.4%,54.3%,0.24 mm,100%

# — ChEMBL document CHEMBL4346689, “Novel benzenesulfonamide and 1,2-benzisothiazol-3(2H)-one-1,1-dioxide derivatives as potential selective COX-2 inhibitors” (Eur J Med Chem, 2019)
